# Compounds with a hit are over-represented: about 3.8% of the library has one in this group of screens.
# hERG rescue = hERG (human) protection from proarrhythmic block; CHO-hERG, FluxOR thallium flux, dofetilide IC70 present; activation (rescue from dofetilide block), less the hit threshold, % at 10 µM; hit rate 0.51% among 310,000;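 active = activation above the mean of controls blocked by dofetilide plus 5 SD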;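 also: thallium influx through hERG after potassium depolarization seen as dye fluorescence rise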
# KCNK3 inh = human KCNK3 channel inhibition, primary screen. O14649. CHO-KCNK3 thallium flux, FluxOR fluorescence; active compounds read low. B-score at 10 µM. hit rate 0.84% among 340,000;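 active = B-score under library mean minus 4 SD, starting fluorescence ratio at most library mean plus 5 SD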;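 also: more negative B-score means stronger inhibition of thallium flux through KCNK3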
# Kir21 inh = blocks the mouse Kir2.1 inward-rectifier potassium channel | P35561 | HEK293-Kir2.1, FluxOR thallium flux fluorescence; active compounds read low | B-score at 10 µM | hit rate 0.85% among 310,000 | AID 1672;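 active = fluorescence ratio B-score at or below minus 3 SD of library scores, with starting-brightness B-score within 2 SD, cut at about -4.2 in these data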;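 also: channel flux triggered by added potassium and thallium sulfate stimulus; B-score of peak minus minimum fluorescence over baseline after thallium stimulus; more negative B-score means stronger Kir2.1 block with less thallium influx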
# KCNQ1 block = blocks the human KCNQ1 potassium channel; B-score at 10 µM; hit rate 1.3% among 310,000; CHO-K1 KCNQ1, FluxOR thallium flux fluorescence; active compounds read high; P51787;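 active = compounds whose thallium flux B-score, printed positive for inhibition, exceeds three library SD while starting fluorescence stays within three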;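 also: channel opened by potassium depolarization with thallium stimulus after 20 min compound exposure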
# Target sequence (P51787 whole entry, looked up): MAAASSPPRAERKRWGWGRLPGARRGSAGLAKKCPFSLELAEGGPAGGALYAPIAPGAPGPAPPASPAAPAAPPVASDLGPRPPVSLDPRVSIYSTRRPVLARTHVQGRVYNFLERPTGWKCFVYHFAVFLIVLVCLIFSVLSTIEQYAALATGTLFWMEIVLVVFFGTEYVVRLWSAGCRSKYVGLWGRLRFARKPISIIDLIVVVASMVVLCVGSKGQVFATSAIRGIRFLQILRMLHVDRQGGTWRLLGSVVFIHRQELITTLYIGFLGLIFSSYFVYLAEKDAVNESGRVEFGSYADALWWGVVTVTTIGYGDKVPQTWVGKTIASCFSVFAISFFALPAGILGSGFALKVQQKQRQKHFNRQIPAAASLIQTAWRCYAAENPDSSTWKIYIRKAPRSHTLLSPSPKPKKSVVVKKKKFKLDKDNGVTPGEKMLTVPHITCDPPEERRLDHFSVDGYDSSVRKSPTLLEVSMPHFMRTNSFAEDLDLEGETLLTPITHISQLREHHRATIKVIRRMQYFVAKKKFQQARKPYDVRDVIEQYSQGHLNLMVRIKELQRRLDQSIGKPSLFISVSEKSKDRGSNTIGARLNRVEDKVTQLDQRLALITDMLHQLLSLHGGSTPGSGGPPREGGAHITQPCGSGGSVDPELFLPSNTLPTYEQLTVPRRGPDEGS
# KCNK9 block = blocks the human KCNK9 two-pore domain potassium channel | HEK293 KCNK9, FluxOR thallium flux fluorescence; active compounds read low | hit rate 1.2% among 310,000 | Q9NPC2 | B-score at 10 µM | AID 488922;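 active = ratio B-score over 3 SD below the library mean, with starting fluorescence within 5 SD of its mean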;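 also: negative B-score means less thallium flux so channel inhibition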
# KCNQ1 pot = human KCNQ1 channel potentiation or activation; CHO-K1 KCNQ1, thallium flux FluxOR fluorescence; active compounds read high; B-score at 10 µM; hit rate 0.35% among 310,000;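 active = fluorescence ratio B-score, a plate-corrected score, at least three library SD, with initial intensity B-score within 5 SD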
#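 assay system = CHO-K1 cells stably expressing KCNQ1 | medium = assay buffer, equal DMSO in all wells | timing = 37 °C overnight plating, 90-min dark dye load, 20-min compound pretreatment | measured by = kinetic FluxOR thallium fluorescence, 10-s 1-Hz baseline, 110-s post-stimulus read | measure = fluorescence change relative to baseline, converted to B score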
# KCNK9 inh conf = confirmation of human KCNK9 potassium channel inhibitors; HEK293 KCNK9 cells, FluxOR thallium flux fluorescence; shares compounds with KCNK9 block; hit rate 43% among 4,900; inhibition, % at 10 µM;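 active = thallium signal inhibited by more than 5 SD of the compound-free buffer control wells, on both duplicate plates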;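 also: 0% = assay buffer control wells without compound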
# Kir21 sel = mouse Kir2.1 off-target activity of KCNK9 modulators. inhibition, % at 10 µM. hit rate 4% among 4,900. Kir2.1 cells, FluxOR thallium flux fluorescence. shares compounds with KCNK9 block;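 active = thallium signal drop more than 5 SD beyond the mean of the no-compound control wells, seen in both duplicate plates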;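 also: signal is fluorescence rise after thallium addition divided by baseline fluorescence; plate controls were assay buffer only for no effect and full block by chlorpromazine control for full effect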
# HEK293 Tl ctr = non-induced cell nonspecific activity of KCNK9 modulators; non-induced KCNK9-HEK293, FluxOR thallium flux; inhibition, % at 10 µM; shares compounds with KCNK9 block; hit rate 40% among 4,900; AID 492997;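 active = thallium signal drop beyond 5 SD of the untreated control mean, on both duplicate plates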;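 also: plate controls were buffer only IC0 wells for no effect and SID17386958 at its maximal inhibitory level for full effect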
# Starred values were filed as active, the others as inactive; i = inactive; nt = no result given; ! = not active in a repeat.
SMILES,hERG rescue,KCNK3 inh,Kir21 inh,KCNQ1 block,KCNK9 block,KCNQ1 pot,KCNK9 inh conf,Kir21 sel,HEK293 Tl ctr
CCN(CC(=O)Nc1ccc(NC(C)=O)cc1)C(=O)c1ccc(=O)n(C)n1,nt,i,nt,nt,nt,nt,nt,nt,nt
CCC(Cc1c(I)cc(I)c(N)c1I)C(=O)O (centres undefined),nt,i,nt,nt,nt,nt,nt,nt,nt
CC/C(=N\NC(C)=O)c1ccc(OC(F)F)cc1,-8,nt,-2,i,i,i,nt,nt,nt
O=C(OCC#CCSc1nnc(-c2cccc3ccccc23)o1)c1ccc(F)cc1,nt,i,nt,nt,nt,nt,nt,nt,nt
O=C(Cn1cc(C(=O)c2cccs2)c2ccccc21)NC1CCCCC1,-9,i,0.74,i,-12*,i,54%*,i,28%*
O=C1OC(OC2CCCCC2)(c2ccccc2)c2ccccc21 (centres undefined),-7,i,0.58,i,-18*,i,76%*,i,60%*
CC1(C)CC(=O)c2cc(OCC(=O)N3CCN(c4ccccc4F)CC3)ccc2O1,-9,i,-0.22,i,i,i,nt,nt,nt
CC(=O)N(CCC(c1ccco1)C(C)C)Cc1ccc(OC(C)C)cc1 (centres undefined),-16,i,-3,i,-16*,i,37%*,i,43%*
Cc1ccc(NC(=S)N/N=C2/CCCCc3ccccc32)cc1,-5,i,-0.98,i,i,8*,i,i,i
CCCc1cc(=O)n2nc(N3CCC(C(=O)Nc4c(F)c(F)c(F)c(F)c4F)CC3)sc2n1,-9,i,-0.94,i,i,i,nt,nt,nt
CC(C)CS(=O)(=O)C1=NN2C(=N)/C(=C\c3ccc(OC(=O)c4ccco4)cc3)C(=O)N=C2S1,-30,i,-3,i,i,i,i,i,i
O=C(COC(=O)c1c2c(nc3ccccc13)CCN(Cc1ccccc1)C2)Nc1c(F)cccc1F,-7,i,-0.21,i,-8.3*,i,i,i,i
CCN(CC(=O)NC(=O)NC1CCCCC1)Cc1nc2ccccc2c(=O)[nH]1,-2,i,2.5,i,i,i,nt,nt,nt
S=C(NCc1ccc2[nH]c3c(c2c1)CCCC3)Nc1ccccc1,-8,i,0,i,i,i,nt,nt,nt
CCCOc1ccc(C(=O)NNC(=S)NC(C)=O)cc1,-19,i,-0.13,i,i,i,nt,nt,nt
COc1ccc(C(=O)NNC(=S)NC(=O)c2cccs2)cc1,-8,i,0.69,i,-9.1*,i,i,i,i
Cc1nc(C(=O)N2CCCC(N3CCN(c4ccccc4C)CC3)C2)cs1 (centres undefined),-10,i,0.41,i,i,i,i,i,i
CCOc1ccccc1C1c2[nH]c3ccccc3c2C[C@H]2C(=O)N(C3CCN(Cc4ccccc4)CC3)CC(=O)N12 (some centres undefined),-14,i,1.1,i,i,i,i,i,i
COc1ccc(C2CC2/C(C)=N/OC(=O)c2ccc(F)cc2)cc1 (centres undefined),-9,i,-0.04,i,i,i,i,i,i
CCOc1ccccc1N(C)C(=O)c1cc2c(=O)n(CC)c3ccccc3c2s1,-8,i,-0.69,i,-14*,i,70%*,i,38%*
CC(C)(C)C1CCc2onc(C(=O)NCc3ccc(F)cc3)c2C1 (centres undefined),-9,i,0.63,i,i,i,i,i,i
Cc1ccc(NC2CCCN(C(=O)c3cccs3)C2)cc1C (centres undefined),-11,i,-2.2,i,i,i,i,i,i
COc1cccc(/C=N/n2c(SC)nnc2-c2ccccc2)c1OC,-12,i,0,i,i,i,nt,nt,nt
CS(=O)(=O)N(CC(=O)NC1CC2CCC1C2)c1ccc(Oc2ccccc2)cc1 (centres undefined),-3,i,0.11,i,i,i,nt,nt,nt
OCCNCc1c(OCc2ccc(Cl)cc2)ccc2ccccc12,-18,i,-6.8*,i,-19*,i,76%*,42%*,31%*
SMILES,hERG rescue,KCNK3 inh,Kir21 inh,KCNQ1 block,KCNK9 block,KCNQ1 pot,KCNK9 inh conf,Kir21 sel,HEK293 Tl ctr
CSc1ncccc1C(=O)N1CCCC(C(=O)c2ccc3ccccc3c2)C1 (centres undefined),-14,i,-0.03,i,i,i,i,i,i
COC(=O)c1cc(=O)n(CCc2ccccc2)c(=Nc2ccc(F)cc2)s1,-15,i,-1.1,8*,-10*,i,35%*,i,34%*
COc1ccc(CN2CCN(Cc3ccccc3C(F)(F)F)CC2)c(OC)c1,-11,i,-2.7,i,i,i,i,i,i
Cc1noc(C)c1S(=O)(=O)N(C)CC(=O)Nc1ccc(F)cc1,-2,i,0.02,i,-11*,i,i,i,i
CCOc1cc(CN2CCN(c3cccc(C(F)(F)F)c3)CC2)ccc1O,-21,i,-0.96,i,i,i,i,i,i
COc1ccc(NC(=O)CN(C)C(=O)CSc2nc3ccccc3s2)cc1,-12,i,1.7,i,i,i,nt,nt,nt
Clc1cccc(-c2cc3nc4c(c(NCc5ccco5)n3n2)CCCC4)c1,-12,i,-0.82,i,-9.4*,i,30%*,i,32%*
CCOc1ccccc1NC(=O)c1cccc(NC(=O)c2ccco2)c1,-3,-9.9*,0.06,i,-9.4*,i,45%*,i,i
CCc1nc2ccc(C(=O)N3CCN(c4cccc(C)c4C)CC3)cc2nc1CC,-10,i,1,i,i,i,nt,nt,nt
O=[N+]([O-])c1ccc(O)c(/C=N/NC(=S)Nc2ccc(Cl)cc2Cl)c1,-8,i,0.68,i,i,i,i,i,i
COc1ccccc1N1CCN(Cc2cc(=O)c(OCC(=O)NC3CCCC3)co2)CC1,-13,i,1.1,i,i,i,nt,nt,nt
COc1ccccc1NC(=O)CN(c1ccc(C23CC4CC(CC(C4)C2)C3)cc1)S(C)(=O)=O,-11,i,0.36,i,i,i,i,i,i
COC(=O)C1=C(C)N(CCc2ccc(OC)c(OC)c2)C(=O)/C1=C\c1ccc(O)cc1,-11,i,0.95,i,i,i,nt,nt,nt

# Screening data deposited in PubChem by Johns Hopkins Ion Channel Center.
